Screening data: PubChem BioAssay, several laboratories
B2AR ag: agonists of human beta-2 adrenergic receptor inducing internalization; P07550; Am2.2-beta2AR cells, FAP receptor internalization, flow cytometry; response, % (no concentration beside the values); hit rate 0.43% among 340,000; AID 504454;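 active = response above a set limit, near 3 SD of response in nonfluorescent compounds, cut at about 42% in these data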
GRK2 aptamer HTS: blocks RNA aptamer binding to human GRK2. P25098. bead flow cytometry, FAM-aptamer displacement from GRK2. inhibition of aptamer binding, % at 10 µM. hit rate 0.59% among 330,000. AID 488847;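 active = inhibition of aptamer binding above 40%, roughly 3 SD of noise, on plates passing a quality check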;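 note: median bead fluorescence of bound FAM aptamer so fluorescent compounds give negative values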
ABHD5 PLIN5 PPI: ABHD5-PLIN5 protein interaction inhibition; Split G. princeps luciferase complementation, luminescence, 4 h; Q00G26+Q8WTS1; AID 602281; hit rate 0.78% among 360,000; inhibition, % at 4 µM;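 active = inhibition above the mean inhibition across every tested compound plus 3 SD, cut at about 22% in these data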;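 note: 0% = DMSO only wells and the 100% control is not disclosed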
NadD inh: blocks S. aureus nicotinate mononucleotide adenylyltransferase; purified NadD enzyme, colorimetric absorbance read-out; inhibition, % at 20 µM; hit rate 0.78% among 360,000; in the data active = inhibition above about 26%
SENP1 FRET inh: inhibitors of human SENP1 SUMO protease catalytic domain; Q9P0U3; recombinant SENP1 catalytic domain, CyPet-SUMO1-YPet FRET cleavage; inhibition, % at 10 µM; hit rate 0.21% among 360,000; AID 624204;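 active = inhibition at least 30% at 10 µM, raw YFP signal under a set limit, fluorescence ratio 0.5 to 1.5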;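 note: 0% = enzyme with DMSO and 100% = no enzyme wells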
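material = recombinant human SENP1 catalytic domain, His6-tagged | quantity = 20 pM enzyme | reagent = 25 nM SUMO1 FRET substrate | compound dosing = 10 µM single point, 0.5% DMSO | timing = 50 min enzyme reaction, room temperature, light-protected | detection = FRET, CFP and YFP emission | control set = no-enzyme low, enzyme-DMSO high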
* = called active by the depositor; nt = no result given. Shown are actives, neighbours in structure and some others; about 2.5% of the full set was active somewhere.

SMILES	B2AR ag	GRK2 aptamer HTS	ABHD5 PLIN5 PPI	NadD inh	SENP1 FRET inh
O=C(C1=C(O)C(=O)N(CCN2CCOCC2)C1c1ccc(F)cc1)c1cc2ccccc2o1 (centres undefined)	75*	4	-2	9	-4
CC1=NOC(=O)/C1=C\c1ccc(-c2ccc(Cl)cc2Cl)o1	99*	nt	2	26	-34
Cn1cc(C(c2ccccc2OCC(=O)O)c2cn(C)c3ccccc23)c2ccccc21	6	7	2	11	-4
Cc1cc(-c2nn(-c3ccccc3)cc2/C=C2\SC(N)=NC2=O)ccc1OC(C)C	-1	0	2	35*	-3
Cc1cc(C)nc(Nc2ccc(Cl)cc2C)n1	-6	0	-3	-3	-1
C#CCOCCOCCOCCNc1nc(N2CCN(C(=O)CCCCCCCCCCNC(=O)[C@H]([C@@H](C)CC)n3cc(CCCCN=C(N)N)nn3)CC2)nc(N2CCN(C(=O)CCCCCCCCCCNC(=O)[C@@H]([C@H](C)O)n3cc(C)nn3)CC2)n1	104*	0	56*	40*	-1
Oc1ccccc1C(Nc1nccs1)c1ccc2cccnc2c1O (centres undefined)	8	1	7	37*	3
CCN(CC(=O)NCC(=O)Nc1ccc(Br)cc1C)Cc1ccccc1	6	2	-6	-3	2
Cc1cc(C)c2c(=N)c3ccccc3n(CCCCCCCCn3c4ccccc4c(=N)c4c(C)cc(C)nc43)c2n1	63*	nt	10	27	-28
CC1=NN(c2ccccc2)C(=O)/C1=C\c1ccc(Oc2ccc([N+](=O)[O-])cc2[N+](=O)[O-])cc1	19	3	13	30*	3
C=C(C)C(=O)Oc1ccc(N=Nc2ccc(C)cc2)ccc1=O	nt	nt	3	11	34*
O=C(/C=C/c1ccc2c(c1)OCO2)NCCSCc1c(Cl)cccc1Cl	77*	1	-3	-4	2
Cc1cccc(NC(=O)COC(=O)c2cccc3c2C(=O)c2ccccc2C3=O)c1C	7	1	-2	-2	-3
O=c1c2cc(F)ccc2sn1-c1ccc(F)cc1	-6	0	33*	7	0
Cc1ccccc1NC(=O)Cc1nc(COC(=O)c2cc(Br)ccc2O)cs1	-1	0	-3	-5	-1
CCOCC(=O)Nc1cccc(C(=O)OCC)c1	5	1	1	5	1
Cc1ccc(C)c(C(=O)CCC(=O)NNC(=O)c2cccs2)c1	2	0	5	0	-1
Cc1ccc(S(=O)(=O)N(C(=O)c2ccncc2)c2ccc(OC(=O)c3ccncc3)c3ccccc23)c(C)c1	5	0	33*	14	2
Cc1noc(C)c1COc1ccccc1C(=O)NC(C)c1ccc(Cl)cc1 (centres undefined)	1	0	1	-3	1
CCCNC(=O)Cn1c(=O)/c(=C\c2ccc(-c3ccc([N+](=O)[O-])cc3)o2)s/c1=C\C(=O)C(C)(C)C	nt	0	-4	30*	-26
O=C(Nc1ccc2c(c1)OCO2)c1n[nH]c(=O)c2ccccc12	-1	3	6	6	-3
O=C(CN1C(=O)c2cccc3cccc1c23)Nc1ccccc1C(=O)NCc1ccco1	9	0	23*	-3	-37
CCOc1ccc(N=Cc2ccc(N(C)C)cc2)c(O)c1	nt	nt	-4	21	26
Brc1ccc(/C=N/Nc2nc3ccccc3o2)cc1	-13	0	-2	-2	2
Nc1c(C(=O)O)sc2nc(-c3ccccc3)cc(-c3ccc(Cl)cc3)c12	21	0	11	5	-2
SMILES	B2AR ag	GRK2 aptamer HTS	ABHD5 PLIN5 PPI	NadD inh	SENP1 FRET inh
COc1cccc(/C=N/NC(=O)c2cc(-c3ccccn3)nc3ccccc23)c1O	12	1	-4	48*	10
OC(c1ccccc1)(c1ccccc1)C1CCN(CCCOc2cccc(OC(F)(F)F)c2)CC1	nt	nt	-11	-2	2
COC(=O)c1ccc(-c2nn(C)c(=O)c3ccccc23)cc1	-2	0	7	0	0
CCN(CC)CCC(=O)Nc1cccc2c1C(=O)c1ccccc1C2=O	-79	1	1	-7	62*
CCCCNC(=O)CNC(=S)N(Cc1ccccc1)Cc1cccnc1	52*	0	-7	-2	2
CCc1cc(CNC(=O)c2ccc(OC3CCN(CCc4ccccc4)CC3)cc2)on1	-7	49*	7	-7	-4
COc1ccccc1CNc1nc(-c2cc(C)n(C)c2C)cs1	18	nt	4	30*	4
CN1CCC(N(C)C(=O)c2ccc(Cl)c(S(=O)(=O)N3CCOCC3)c2)CC1	6	nt	3	2	-1
N#C/C(=C/c1ccc(N2CCCCC2)o1)C(=O)Nc1ccc(Cl)cc1	-598	0	9	-3	-24
O=C(NCNC(=O)c1ccccc1)c1ccccc1	63*	0	5	6	1
COCCn1c(C)cc(C(=O)COC(=O)C2CC(=O)N(CCc3ccc(OC)c(OC)c3)C2)c1C (centres undefined)	11	2	-7	2	-1
C#CCOCCOCCOCCNc1nc(N2CCN(C(=O)CCCCCCCCCCNC(=O)[C@H](CCCCN)n3cc(C[C@@H](C)CC)nn3)CC2)nc(N2CCN(C(=O)CCCCCCCCCCNC(=O)[C@H](CCCN=C(N)N)n3cc(C[C@@H](C)CC)nn3)CC2)n1	42*	0	63*	64*	-4
Cc1ccc(S(=O)(=O)c2ncccc2N)cc1	-4	12	6	1	1
O=C(COc1ccc2c3c(c(=O)oc2c1)CCC3)Nc1ccccn1	61*	2	1	6	5
COc1ccc2nc(C)cc(N/N=C/c3ccccc3)c2c1	47*	0	9	1	-3
Cc1ccc(S(=O)(=O)Nc2ccccc2N2CCCCC2)cc1	-3	1	-2	7	1
Cc1ccc(C)c(NC(=O)CCC(=O)N/N=C/c2cc([N+](=O)[O-])ccc2O)c1	65*	0	2	5	2
CCOC(=O)/C=C1\CN(CCC(C)C)S(=O)(=O)c2ccccc21	-2	2	5	8	-1
CC1(C(=O)Nc2ccc3c(c2)OCCO3)CCN1C(=O)C1(c2ccc(Cl)cc2)CC1 (centres undefined)	nt	nt	0	-5	-1
CC(=O)c1cccc(NC(=O)CSc2nc(=O)n(CCN3CCOCC3)c3c2CCCC3)c1	-5	2	-5	4	-5
Cc1nc2ccccc2c(=O)n1/N=C/c1ccc(O)c(O)c1O	6	6	-15	33*	2
O=C(Cn1ncn2c(cc3ccccc32)c1=O)NCc1ccco1	2	0	29*	8	-11
N#Cc1cc(Oc2ccc3ccccc3c2)c(-n2nnc3ccccc32)cc1C#N	48*	0	-3	12	1
CCCC(=Nc1ccc(N)cc1)C1=C(O)C(C(=O)OC)C(C)(C)CC1=O (centres undefined)	-4	0	-15	-1	44*
CCOC(=O)C1(C)CCCN(C(=O)c2ccccc2OC(F)(F)F)C1 (centres undefined)	nt	nt	2	0	4
CC(=O)OC1CC2(C)C(CCC2(O)C(C)=O)C2CCC3C(Cl)C(=O)CCC3(C)C12 (centres undefined)	-3	nt	-2	-3	2
